Screening data deposited in PubChem by The Scripps Research Institute Molecular Screening Center.
Most compounds without a hit are left out; they make up all but 1.9% or so of the library.
NPY Y1 blocker – antagonists of human neuropeptide Y receptor Y1; AID 1040; P25929; 1% of 200,000 active; HEK293-CNG Y1 cells, membrane potential fluorescence; NPY at EC95, then isoproterenol; inhibition, % at 3.6 µM;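 active = inhibition above the campaign mean inhibition of all tested compounds plus 3 SD, cut at about 20% in these data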;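 note: 0% = DMSO wells given NPY plus isoproterenol and 100% = isoproterenol alone without NPY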
Target sequence (P25929 whole entry, looked up): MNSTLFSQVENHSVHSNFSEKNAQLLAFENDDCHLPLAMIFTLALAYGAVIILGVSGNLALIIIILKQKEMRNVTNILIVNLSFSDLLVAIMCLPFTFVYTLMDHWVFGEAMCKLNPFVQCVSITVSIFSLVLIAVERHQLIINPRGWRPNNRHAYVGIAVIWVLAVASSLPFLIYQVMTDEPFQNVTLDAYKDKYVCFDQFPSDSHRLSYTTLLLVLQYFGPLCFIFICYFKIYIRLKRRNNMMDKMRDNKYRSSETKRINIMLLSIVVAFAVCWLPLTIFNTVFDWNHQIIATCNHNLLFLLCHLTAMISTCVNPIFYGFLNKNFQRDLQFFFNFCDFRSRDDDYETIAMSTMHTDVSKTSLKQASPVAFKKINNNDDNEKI
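Test system – HEK293 Y1/CNG channel cell line · Also added – NPY agonist 25 nM, then isoproterenol 1 µM plus Ro 20-1724 25 µM · Compound dosing – one concentration, 3.6 µM, in 0.4% DMSO · Schedule – compound incubation 1 h at room temperature, readout 45 min post-stimulation · Technique – fluorescence, membrane potential probe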
NPY-Y1 PAM-ag – potentiators or agonists of human neuropeptide Y receptor Y1; NPY-Y1 expressing cells, potentiator/agonist activation; activation, % at 3.6 µM; 0.37% of 220,000 active; AID 1304; in the data active = activation above about 33%, passing the limit was not always enough;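 note: cells stimulated with NPY at EC10 then isoproterenol at EC100; 0% = low agonist plus stimulus and 100% = saturating agonist plus stimulus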
NPY2 pot ag – human NPY-Y2 potentiation or agonism, primary screen; activation, % at 3.6 µM; 0.45% of 220,000 active; AID 1359; cells expressing NPY-Y2, potentiator/agonist read-out; in the data active = activation above about 27%;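 note: cells stimulated with NPY near EC25 plus isoproterenol at EC100; 0% = vehicle plus submaximal agonist and 100% = vehicle plus saturating agonist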
NPY-Y2 antag – antagonists of human neuropeptide Y receptor Y2 | inhibition, % at 2.7 µM | 0.99% of 140,000 active | NPY-Y2 expressing cells, antagonist mode; in the data active = inhibition above about 17%;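 note: 0% = vehicle with agonist challenge and 100% = reference antagonist with challenge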
Starred values were filed as active, the others as inactive; x = no result given.

SMILES	NPY Y1 blocker	NPY-Y1 PAM-ag	NPY2 pot ag	NPY-Y2 antag
CC(CCc1ccccc1)NC(=O)/C=C/c1ccccc1 (stereo not given)	16	-22	-8	13
O=C(Cn1cnc2c(nnn2Cc2ccc(F)cc2)c1=O)OCc1ccccc1	-3	-2	11	4
COc1ccc(C(=O)NNC(=O)C2CCN(S(=O)(=O)c3ccc(C)cc3)CC2)cc1	-1	-6	-13	x
CC(C)(C)CC(=O)Nc1nnc(SCC(=O)Nc2ccccc2F)s1	21*	-1	-16	x
CC1CCCCN1c1ccc(N)cc1C(N)=O (stereo not given)	3	10	-1	x
COc1ccc(C)cc1NC(=O)COC(=O)C1CCN(C(=O)c2ccc(Cl)cc2)CC1	-5	86*	90*	x
COc1cccc(N2C(=O)/C(=C\c3cccs3)NC2=S)c1	-3	48*	69*	x
COc1ccc(C(CNC(=O)c2cc3ccccc3cc2OC)N2CCCC2)cc1 (stereo not given)	28*	-35	-30	18*
CN(Cc1ccccc1)CC(O)COc1ccc(CNCCc2cccnc2)cc1 (stereo not given)	14	-8	-7	x
CCOC(=O)c1c(-c2ncc(C(F)(F)F)cc2Cl)noc1C	2	-4	0	x
CC(C)NCC(O)COc1ccc(Br)cc1 (stereo not given)	-8	75*	54*	x
O=C(N/N=C/c1ccc[nH]1)c1ccc([N+](=O)[O-])cc1	5	-29	-2	3
Clc1ccccc1-c1nnc2sc(C3COc4ccccc4O3)nn12 (stereo not given)	5	-61	-13	3
O=C(O)c1cc(/C=C/c2ccc(N3CCOCC3)c([N+](=O)[O-])c2)nc2ccccc12	x	53*	78*	x
COc1ccc(S(=O)(=O)NC(C)(C)C)cc1-c1nnc2c3ccccc3c(C)nn12	30*	-46	-28	36*
Cc1cccc(N2C(=O)C(Oc3ccc(Cl)cc3Cl)C2C=O)c1C (stereo not given)	0	54*	10	-2
Cn1nc(C(=O)NC(C)(C)C)c2ccccc21	-3	15	-5	4
COc1ccc(C(=O)NCC(=O)OCC(=O)Nc2cc([N+](=O)[O-])ccc2F)cc1	1	8	-3	x
Cc1cccc(-n2c(O)c(C=NC3CCS(=O)(=O)C3)c3ccccc3c2=O)c1C (stereo not given)	x	5	22	x
CC1C(c2ccccc2)N(C)C(c2ccccc2)C(C)C1(O)C#Cc1ccccc1 (stereo not given)	14	-34	-12	18*
CCCCCCNC1=NCCS1	-1	-14	4	x
COc1ccc(/C=C(\C#N)C(=O)OCC(=O)NC2CC2)cc1	-1	2	3	x
O=C(OCc1ccccc1)N1CCCC1/C=C/CN1CCOCC1 (stereo not given)	6	-10	2	x
O=C(c1cccc(C(F)(F)F)c1)N(c1ccccn1)C1CCCCC1	4	2	-2	x
Cc1ccccc1/C=N/Nc1nc2ccccc2c(=O)n1O	x	17	1	x
SMILES	NPY Y1 blocker	NPY-Y1 PAM-ag	NPY2 pot ag	NPY-Y2 antag
N#Cc1c(NCCN)nc(-c2ccccc2)c2c1CCCC2	29*	-37	-33	24*
Cc1cccc2c1NC(=O)C2(c1ccc(O)cc1)c1ccc(O)cc1	116*	-39	-14	114*
COCCn1c(=O)[nH]c2cc(C(=O)NCC3CCCO3)ccc2c1=O (stereo not given)	-2	74*	12	-1
CC(C)Cn1c(N)c(C(=O)COC(=O)CCc2nc3ccccc3s2)c(=O)n(C)c1=O	20*	1	26	x
CN(C)S(=O)(=O)c1ccc2nc(NC(=O)c3cccnc3)sc2c1	0	-3	-13	2
Nc1c(C(=O)NCCN2CCOCC2)c2nc3ccccc3nc2n1-c1ccc2c(c1)OCO2	-4	-16	21	-2
CCOC(=O)CC(NS(=O)(=O)c1ccc(OC)c(C)c1)c1cccc([N+](=O)[O-])c1 (stereo not given)	3	-4	0	0
O=c1cc(CN2CCc3ccccc32)c2ccc(O)cc2o1	1	-24	0	x
C=CCSC(=C(C#N)C#N)c1cc2c([nH]1)CCCC2	-10	35*	43*	-2
CN(C1=C(N2CCCCC2)C(=O)c2ccccc2C1=O)c1ccccc1	-5	44*	37*	-14
O=C(CN1CCN(c2ncc(C(F)(F)F)cc2Cl)CC1)N1CCN(c2ncc(C(F)(F)F)cc2Cl)CC1	7	-19	4	3
O=C(O)CCC(=O)c1ccc2c(c1)OCCO2	29*	-39	-26	18*
COC(=O)c1c(NC(=O)c2c(-c3ccccc3Cl)noc2C)sc2c1CCC2	37*	-25	-32	23*
COCCCNCC(O)COc1cccc2[nH]c(C)cc12 (stereo not given)	-14	108*	101*	x
COc1cc(C(C(=O)NC2CCCCC2)N(Cc2cccs2)C(=O)Cc2c[nH]c3ccccc23)cc(OC)c1OC (stereo not given)	3	5	32*	9
COc1ccc(C2=Nn3c(nnc3C3CCCCC3)SC2)cc1OC	27*	-68	-22	58*
c1ccc(Oc2cc(-c3ccccc3)nc(-c3ccccc3)n2)cc1	-5	3	-2	3
CC(C)NCC(O)c1ccc(NS(C)(=O)=O)cc1 (stereo not given)	-15	96*	78	x
Cc1ccc(NC(=O)C2(N(C(=O)Cn3nnnc3N)c3ccc(C)cc3)CCCCC2)cc1	-6	41*	34*	1
Cc1ccc2c(c1)NC(=O)C(CC(=O)NC1CCCCC1C)O2 (stereo not given)	-2	2	3	1
C/C(CC(=O)NC1CCCC1)=N\NC(=O)Cc1csc(N)n1	1	14	11	0
COc1ccc(CN(C)CC(=O)NC(=O)NCc2ccccc2)c(OC)c1	1	-6	-2	5
O=C1NC(=O)C(CC(=O)N(Cc2ccco2)C2(C(=O)NC3CCCC3)CCCCC2)N1 (stereo not given)	1	-20	9	6
Cc1[nH]c2ccccc2c1/C=N/Nc1ccccc1[N+](=O)[O-]	-29	107*	101*	x
CCn1nc([N+](=O)[O-])c(C(C#N)c2nc3ccccc3n2C)c(Cl)c1=O (stereo not given)	0	-7	8	3
COc1ccc(NC(=O)c2ccc(CNS(=O)(=O)c3cccc(OC)c3)cc2)cc1	-8	19	10	-1
CCOC(=O)c1c(CSCc2ccccc2)oc2ccc(O)c(CN(C)C)c12	x	20	-21	x
CCOCCCNC(=O)C(c1ccc(Cl)cc1)N1CCC2(CC1)OCCO2 (stereo not given)	4	32*	36*	7
O=C(NC1CCCC1)C(c1ccsc1)N(Cc1ccccc1)C(=O)Cc1cccs1 (stereo not given)	60*	-34	-21	33*
